# Laboratory results: the RNAGym collection of RNA variant scans (doi:10.1126/science.aae0568)
# This sample holds only a part of the variants without activity.
# B1: tRNA (parent)
# chain: GUUCCGUUGGCGUAAUGGUAACGCGUCUCCCUCCUAAGGAGAAGACUGCGGGUUCGAGUCCCGUACGGAACG
# Variants of: B1
# Assay: yeast fitness relative to wild type (ratio to wild type); higher = fitter; tRNA-Arg(CCU), competitive growth, 37 C, YPD
# Procedure, shortened: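 A pool of Saccharomyces cerevisiae strains, each with a tRNA-Arg(CCU) gene variant at the native genomic locus, was competed in YPD at 37°C for 24 hours across six parallel replicates. The variants had been chemically synthesised at a 3% per-site mutation rate over 69 sites, and gene amplicons before and after competition were read by 100-nucleotide paired-end sequencing. Darwinian fitness relative to wild type rested on changes in genotype frequencies. Genotypes required ≥ 100 starting reads, and estimates < 0.5 were set to 0.5.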
row,Variant,yeast fitness
1,C5U C11A A21G A70G,≤ 0.5
2,C5G A43U U64C,0.703
3,C5G C33A G41C,≤ 0.5
4,C5G A15U U35A,0.696
5,C5G G17A A40C U59C,0.723
6,C5G C11A A40C U59C,≤ 0.5
7,C5G U7C C11U G25A,≤ 0.5
8,C5G C11U A42G C49U,0.548
9,C5U C22A U32A C60G,≤ 0.5
10,C5U C11A A21G G23C,≤ 0.5
11,C5U A14G G50C C55U A57G,0.675
12,C5G G17A U26C A70C,≤ 0.5
13,C5G U7G G23C C31U C49U,≤ 0.5
14,C5U C11A C66G,0.613
15,C5G U26A A36C C61U,≤ 0.5
16,C5G A15U C29G,≤ 0.5
17,C5G C24U C27A G51C G56C,≤ 0.5
18,C5G G58C A69C,0.794
19,C5G A36U U59G A65U,≤ 0.5
20,C5U A14C A42U,≤ 0.5
21,C5G C11U C29A,0.53
22,C5G C29U U54G C60G C62U,≤ 0.5
23,C5G U28A C34G C46A,≤ 0.5
24,C5U A21U U32A A40U,0.634

row,Variant,yeast fitness
1,C5G G17C,0.651
2,C5G A43U C61G,≤ 0.5
3,C5G A21G G44A,0.59
4,C5U A37C C46U U53C,≤ 0.5
5,C5G U47C C66U,0.627
6,C5U A14C G41C G58C C66U,0.523
7,C5G G9A A14C A37G C62G,≤ 0.5
8,C5U A45U C49A,0.696
9,C5G G9C C29U C30U C55A A65G,≤ 0.5
10,C5G G12A A43G,0.536
11,C5G U7C A36C A57U C61A C66G,≤ 0.5
12,C5G G12C U19A C31A,≤ 0.5
13,C5U A20U C30A G67A A70G,0.657
14,C5U A45U,1.01
15,C5U A45G,0.974
16,C5G A42G,0.701
17,C5G C46U G67A,0.683
18,C5G C34U C66U,≤ 0.5
19,C5G G51A G68C,≤ 0.5
20,C5G C11G A15U U54C C61G A70C,≤ 0.5
21,C5G A15G C24G U32A C34G U64C G68A A69U A70U,≤ 0.5
22,C5U A15U U19C,0.672
23,C5G C33A G41C U54C,≤ 0.5
24,C5G A40C,0.638

row,Variant,yeast fitness
1,C5G C30G,0.523
2,C5G C46A G48A U64G,0.546
3,C5G A20G A65U,0.652
4,C5U A42C G67U,0.69
5,C5G G9C U35G C66U,≤ 0.5
6,C5G U16A U19G A20C C27U C29U C30U A70G,≤ 0.5
7,C5U A45C G56A,0.801
8,C5G C29G G41C,≤ 0.5
9,C5G A21G U32C C49G A65G,0.553
10,C5G C29G A43C G52A G67A,≤ 0.5
11,C5G A15U G63A,0.551
12,C5G C11A A14G G25C C29G A57U C66U,≤ 0.5
13,C5G C27U A57U,≤ 0.5
14,C5G G17C G58C U59C,0.57
15,C5G C34G C49U C55U,≤ 0.5
16,C5U A21U C30G G56A C66A,≤ 0.5
17,C5U A40G A45U,0.638
18,C5G U7A C11U A36C G38A G44C,0.589
19,C5G A20C U54A,0.616
20,C5G G18A G25A C61U A69G,0.574
21,C5G A43U C66U A69U,≤ 0.5
22,C5U A42G A65C,0.596
23,C5U A21C C31G G68C,≤ 0.5
24,C5G G48A,0.978

row,Variant,yeast fitness
1,C5G G25A U54G C55U A70C,≤ 0.5
2,C5G C29U A42C C55U,≤ 0.5
3,C5G A42G C49G A70U,≤ 0.5
4,C5G A37U C55G C61G C66G,0.623
5,C5U A40C,0.851
6,C5U A14G G50C U53C C55U A57G,≤ 0.5
7,C5U A21G C29U C31A G51C,≤ 0.5
8,C5G G9A C30G,≤ 0.5
9,C5U A15G A20U A42G G63C,0.65
10,C5G U13A C22G C29G A40U U54C C61G G67A,≤ 0.5
11,C5G G10A C30U A42C A70G,≤ 0.5
12,C5G C11U C31U,0.676
13,C5G U59A,0.896
14,C5G U8G A20C,≤ 0.5
15,C5G C34A G39C G52A G58A G63A,≤ 0.5
16,C5G G51C C55G A57U C66U,≤ 0.5
17,C5G U8A A42C G48C,≤ 0.5
18,C5U C11G A15U U32A U35G C55A C61G,≤ 0.5
19,C5G G10C A69C,0.556
20,C5G A20G A40G G44A C46G C60G C61U G63A,≤ 0.5
21,C5G A21G G41A,0.503
22,C5U A21U A57U C60A,≤ 0.5
23,C5G C33U G44C,≤ 0.5
24,C5G C11G A42C C49U C62A,≤ 0.5

row,Variant,yeast fitness
1,C5G A15G C24G U32A C34G G68A A69U A70U,0.516
2,C5G A21G C24U G68A,0.71
3,C5G C22U U26A A65U,≤ 0.5
4,C5G U13G C29U A40G G68A A70C,≤ 0.5
5,C5G G51A C62G,≤ 0.5
6,C5G A21C U54A A57G,≤ 0.5
7,C5G G6C A21U,0.544
8,C5G G25A G56A,0.803
9,C5G U35C G44C C62A G68C A69U,≤ 0.5
10,C5G A43G A70G,0.537
11,C5G G17C C46U G50A,≤ 0.5
12,C5U C11A,0.586
13,C5U A40G G56A A69C,0.575
14,C5G G9A A43G G48C,≤ 0.5
15,C5G A21C C61A,≤ 0.5
16,C5G C33A A42G A57G,≤ 0.5
17,C5G G67U,0.859
18,C5U A21U U32G,≤ 0.5
19,C5G G9C A43G A70U,≤ 0.5
20,C5G C30G C31A G50A U54C U59A,0.596
21,C5G U28A C55G,≤ 0.5
22,C5G G12C C33U G68C,0.612
23,C5G G48C C49U U54G A65G C66A,≤ 0.5
24,C5U A20C C29A,0.666

row,Variant,yeast fitness
1,C5U C11A C24A U28G,0.63
2,C5U A14U C33G C46U A69C,≤ 0.5
3,C5U C11U C24U G44C,≤ 0.5
4,C5G C11G C34U,0.576
5,C5G A36U G41A,≤ 0.5
6,C5G C27G C46G A65G,≤ 0.5
7,C5G G6C,0.718
8,C5G C46U G50A,0.731
9,C5G G17U A45U G68C,≤ 0.5
10,C5G G51C U54A A69U,0.562
11,C5U C11G C22U C30G G58C C60G,≤ 0.5
12,C5G G44C C49G,0.521
13,C5G C11G A14U A15U A69C,≤ 0.5
14,C5U A37U A42U G67A,≤ 0.5
15,C5G C30U U54A,0.601
16,C5G A14U U16C G18C U32A G58A,0.542
17,C5G G25C C62U,0.721
18,C5G U13C A21C A57U A65U G68C,≤ 0.5
19,C5U A15G,0.912
20,C5G A21C A45G A57G G68A,≤ 0.5
21,C5G U8G G63A,≤ 0.5
22,C5G G17C G23C,≤ 0.5
23,C5G C34G A69U,≤ 0.5
24,C5G G12A C31U C49G,≤ 0.5

row,Variant,yeast fitness
1,C5U C11U A37G C60G,0.581
2,C5G G17A G18A,0.553
3,C5G U16C A20G A70U,≤ 0.5
4,C5G G23A C31G,≤ 0.5
5,C5G C11G A15C A65C,≤ 0.5
6,C5G C55G A65C G67A,≤ 0.5
7,C5G C11G A14U A15U C29A C60G,≤ 0.5
8,C5G G25A G68U,0.633
9,C5G U13G C27G C30A,≤ 0.5
10,C5G U47A G56U G58C,≤ 0.5
11,C5G A36U A42G A57C,≤ 0.5
12,C5G A20C C22U C24U C55U,≤ 0.5
13,C5U C11U G25C A45C C62A A70U,0.611
14,C5U A14U U16A C66U,0.511
15,C5G G48A A70U,0.803
16,C5G C33A A36C C66U,≤ 0.5
17,C5G U13G C29U A40G C60U A65G,≤ 0.5
18,C5U C11A C22G C55G C60G,0.997
19,C5U A43G A69C,0.72
20,C5G C31U G41C A43C C60G,≤ 0.5
21,C5G U19G C22U A43G C49G,≤ 0.5
22,C5G G9C C33A U35C C46U C49U G52C C61U C66U,≤ 0.5
23,C5G C66A,0.703
